# Compounds with a hit are over-represented: about 2.6% of the library has one in this group of screens.
# OXTR agonist: agonists of human oxytocin receptor | P30559 | CHO-OTR cells, Fluo-8 calcium fluorescence; normalized: DMSO 0%, oxytocin 100% | activation, % at 3 µM | actives 0.32% (n = 320,000);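 active means activation above the mean of all tested compounds plus 3 SD, cutoff set per screening run, cut at about 20% in these data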;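 further: peak over basal fluorescence ratio from a 100 s FLIPR kinetic read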
# Target sequence (P30559 whole entry, looked up): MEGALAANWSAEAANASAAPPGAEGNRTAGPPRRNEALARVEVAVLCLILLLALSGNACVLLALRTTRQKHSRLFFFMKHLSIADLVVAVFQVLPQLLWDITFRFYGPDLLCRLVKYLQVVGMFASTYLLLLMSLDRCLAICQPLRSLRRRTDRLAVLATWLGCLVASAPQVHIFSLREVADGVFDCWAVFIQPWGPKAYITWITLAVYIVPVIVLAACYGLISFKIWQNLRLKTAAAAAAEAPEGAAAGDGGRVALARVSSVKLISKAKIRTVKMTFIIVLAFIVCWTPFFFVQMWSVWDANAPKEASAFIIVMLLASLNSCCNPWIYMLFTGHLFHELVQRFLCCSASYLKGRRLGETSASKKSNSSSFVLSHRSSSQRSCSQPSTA
# V1aR counter: V1a receptor agonism, counter-screen for OXTR agonists; activation, % at 3 µM; actives 0.25% (n = 320,000); P37288; CHO-V1R cells, Fluo-8 calcium fluorescence, agonist mode; 0% DMSO, 100% 3 nM vasopressin; AID 2797;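 active means activation above the mean activation of all tested compounds plus 3 SD, per screening run, cut at about 20% in these data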;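 further: signal is peak over basal fluorescence ratio across a 100 second FLIPR read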
# CHO parental Ca: counter-screen: ATP calcium response change in parental CHO cells; parental CHO-K1, ATP-induced calcium, Fluo-8 fluorescence; inhibition, % at 5.6 µM; actives 0.63% (n = 330,000); AID 463079;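 active means inhibition above that plate's mean sample inhibition plus 3 SD, cut at about 26% in these data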;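 further: 0% = ATP-challenged DMSO wells and 100% = DMSO wells without ATP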
#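 test system = CHO parental line | reagent = ATP stimulus | measured by = intracellular calcium via Fluo-8 no-wash fluorescent dye | control set = ATP and no-ATP DMSO wells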
# OXTR potentiator: potentiates the human oxytocin receptor response; P30559; CHO-OTR cells, Fluo-8 calcium fluorescence, potentiator mode; 0% = oxytocin EC15, 100% = EC100; activation, % at 3 µM; actives 0.061% (n = 320,000); AID 2445;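 active means activation above that plate's cutoff, the mean activation of tested compounds plus 3 SD, cut at about 6.6% in these data, passing the limit was not always enough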;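 further: 100% uses oxytocin at 75 nM as the full agonist control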
#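 Dosing: Single dose, 3.0 µM nominal final compound concentration | Material: Human OTR in CHO cells | Technique: Kinetic Fluo-8 calcium fluorescence | Benchmarks: EC15 oxytocin alone as 0%, 75 nM oxytocin as 100% | Probe or stimulus: Oxytocin at about EC15, sub-maximal agonist stimulus | Incubation: Compound 6 min at room temperature before oxytocin, 100 s read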
# OX1R antag-1: human HCRTR1 antagonism; CHO/OX1R cells, Fluo-8 calcium fluorescence, orexin A; O43613; AID 434989; inhibition, % at 5 µM; actives 0.43% (n = 330,000);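 active means inhibition above its plate's threshold, mean inhibition of all tested compounds on the plate plus 3 SD, cut at about 37% in these data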;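 further: 0% = orexin A challenge wells and 100% = SB-334867-A antagonist wells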
# OX1R antag-2: blocks the human orexin 1 receptor. actives 1.8% (n = 330,000). AID 485270. inhibition, % at 6.6 µM. OX1R-expressing cells, FRET antagonist read-out. O43613; in the data active means inhibition mostly above about 38%, no sharp cut-off; inactive means mostly below about 40%;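 further: 0% = agonist challenge alone and 100% = reference antagonist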
# OX1R HTRF confirm: confirmation of human orexin 1 receptor antagonists, HTRF format | shares compounds with OX1R antag-2 | OX1R-expressing cells, HTRF antagonist assay | inhibition, % at 6.6 µM | actives 49% (n = 1,800) | AID 492964; in the data active means inhibition above about 55%;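 further: CHO cells expressing OX1R stimulated with orexin A at about EC80; 0% = agonist challenge alone and 100% = reference antagonist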
# CHO-K1 HTRF cnt: counter-screen for OX1R antagonists: effect in parental CHO-K1 cells | shares compounds with OX1R antag-2 | actives 48% (n = 1,800) | HTRF counterscreen | inhibition, % at 6.6 µM; in the data active means inhibition above about 17%;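 further: 0% = agonist challenge with vehicle and 100% = vehicle alone without agonist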
# Starred values were filed as active, the others as inactive; . = no result shown; + = active, no number.
SMILES,OXTR agonist,V1aR counter,CHO parental Ca,OXTR potentiator,OX1R antag-1,OX1R antag-2,OX1R HTRF confirm,CHO-K1 HTRF cnt
Cc1ccc(/C(N)=N/OC(=O)c2cccc(Cn3cc(C(F)(F)F)ccc3=O)c2)cc1,0,14,-10,2,-27,3,.,.
O=C(COC(=O)c1cc2ccccc2o1)NCc1ccco1,0,1,-17,-5,-7,4,.,.
CCN(CC)c1ccc(NC(=O)c2ccc3c(c2)c(C)c(C)n3C)cc1,-2,-1,-9,-6,-4,78*,51,14
COc1ccc(NC(=O)c2nc(C)n(-c3ccc([N+](=O)[O-])cc3)n2)cc1,-1,0,-11,-14,-11,107*,25,33*
COCCN1C(=O)c2ccc(C(=O)O)cc2C1=O,0,1,2,-1,-4,15,.,.
COC(=O)c1ccc(Nc2cc(C)nc(-c3ccccc3O)n2)cc1,0,1,-17,-5,-19,5,.,.
O=[N+]([O-])c1ccc(Sc2cc[n+]([O-])c3ccccc23)c([N+](=O)[O-])c1,-1,-1,5,-1,2,98*,55*,78*
N#Cc1ccc(C(=O)Nc2ccc([N+](=O)[O-])cc2)c(F)c1,3,2,6,-11,-18,12,.,.
COc1cccc(/C=N/NC(=O)C(=O)Nc2ccccc2OC(F)(F)C(F)F)c1O,0,0,-14,-8,-2,97*,93*,9
CC(C)=CCC/C(C)=C/CNC(=O)C[C@H]1C[C@H](C(=O)N2CCOCC2)[C@@]2(CCC3CCCC3)c3[nH]c4cc(CCC(=O)N(C)C)ccc4c3CCN2C1=O,.,.,1,.,-28,-17,.,.
c1cncc(-c2nc(NCC3COc4ccccc4O3)c3ccccc3n2)c1 (stereo not given),-1,0,-24,-7,21,95*,56*,13
O=C(O)CCN1C(=O)S/C(=C\c2cccnc2)C1=O,0,0,2,-2,-9,60,.,.
Cc1ccc(C2C=C(c3ccccc3)Nc3ncnn32)cc1 (stereo not given),-2,0,-12,-8,-18,22,.,.
Cc1[nH]c2ccccc2c1/C=N/Nc1nncn1N,-1,0,-4,-21,21,139*,17,10
COc1ccc(OC)c(S(=O)(=O)Nc2c(NC3CCCCC3)c3ccccc3oc2=O)c1,0,1,-35,-6,-26,37,.,.
NC(=O)C1CCCN(Cc2c(C(=O)N3CCc4ccccc4C3)nc3ccc(Cl)cn23)C1 (stereo not given),1,1,-8,5,-11,-2,.,.
O=C(c1ccc(NS(=O)(=O)c2ccc(F)cc2)cc1)N1CCCCC1,1,2,0,-13,2,14,.,.
CC1CCC(C(C)C)C(OC(=O)C[n+]2cc(-c3ccc(Cl)cc3)n3c2CCC3)C1 (stereo not given),-1,0,-6,-6,-24,102*,19,4
CC1(C)C2CC[C@]3(C)C(CC=C4[C@@H]5C[C@@](C)(CO)[C@@H](O)C[C@]56C[C@@H](OC6=O)[C@]43C)[C@@]2(C)CC[C@@H]1O (stereo not given in full),1,1,-5,2,2,9,.,.
O=c1/c(=C/c2ccc([N+](=O)[O-])cc2)sc2n1CCCN=2,8,5,-3,-9,-9,169*,61*,84*
CCN(CC)CCNC(=O)C(=O)NCC1OCCN1S(=O)(=O)c1ccc(Cl)cc1 (stereo not given),-1,0,1,-2,2,5,.,.
COCCN(C(=O)CSc1ncc(C(F)(F)F)cc1Cl)c1c(N)n(Cc2ccccc2)c(=O)[nH]c1=O,0,0,-15,0,-11,47,.,.
N#CCCn1c(O)c(N=NC(=O)CNC(=O)c2cccs2)c2ccccc21,0,-1,-8,0,-22,93*,38,50*
COCCNC(=O)C(c1ccc(O)cc1)N(Cc1ccco1)C(=O)CCC(=O)Nc1ccccn1 (stereo not given),-1,-1,-4,-9,-10,24,.,.
Nc1nnc(-c2cc3ccccc3oc2=O)s1,0,0,4,-5,-18,152*,36,50*
SMILES,OXTR agonist,V1aR counter,CHO parental Ca,OXTR potentiator,OX1R antag-1,OX1R antag-2,OX1R HTRF confirm,CHO-K1 HTRF cnt
COc1cc2c(cc1OC)-c1cc3ccc4c(c3c[n+]1CC2)OCO4,1,0,-6,-7,0,79*,54,75*
O=C(O)CCC(=O)Nc1nnc(C(F)(F)F)s1,0,0,-2,-5,-13,7,.,.
N#Cc1cccc(NC(=O)CNc2cccc(S(=O)(=O)N3CCCCC3)c2)c1,4,5,-16,-14,-20,12,.,.
NS(=O)(=O)c1ccc(O)c(NC(=O)c2ccc([N+](=O)[O-])cc2)c1,0,0,-2,-1,-12,92*,41,47*
CC(C)(C)C(=O)NC(=S)NNC(=O)c1ccncc1,0,0,-6,8,-8,8,.,.
CCOc1ccccc1N=NC1C(=O)N(C(N)=S)N=C1C (stereo not given),0,0,3,-13,-2,12,.,.
CN(C)Cc1ccccc1Sc1ccc2c(c1)CCCC2,0,0,-13,-1,-17,45,.,.
Cn1cnnc1Sc1ccc(C(=O)OCC(=O)NCC(F)(F)F)cc1[N+](=O)[O-],0,0,9,-1,-7,78*,30,43*
Cc1cc2c(cc1C)CSC(c1ccc3ccccc3c1O)SC2,-1,0,-6,-11,-8,10,.,.
O=C(CCS(=O)(=O)c1cccc2nonc12)N1CCOCC1,0,6,-8,-14,-3,99*,36,69*
O=C(NCCc1ccccc1)c1ccc2c(c1)S(=O)(=O)c1ccccc1C2=O,-2,0,-19,-3,-25,24,.,.
Cc1ccccc1Cn1nnc(-c2ccc(C(=O)O)cc2)n1,2,1,4,-11,-17,12,.,.
O=C(CN1C(=O)c2ccccc2C1=O)OCC(=O)N1CCCCC1,1,1,1,-4,1,6,.,.
CC1CCCC/C1=N\Nc1ccc(S(N)(=O)=O)cc1[N+](=O)[O-] (stereo not given),4,4,-6,-9,-5,116*,26,26*
CCC(=O)Nc1ccc(C(=O)NNC(=O)c2ccc([N+](=O)[O-])cc2)cc1,0,0,1,-1,-9,158*,39,34*
COc1ccc(NC(=O)n2ncc3c(C)cccc32)cc1,-2,0,-7,-9,-30,3,.,.
O=C(O)c1ccc2c3c(ncnc13)-c1ccccc1C2=O,0,2,-6,-7,-3,186*,58*,98*
